Results on five molecules are retold here after ChEMBL document CHEMBL1938394, “Time-dependent slowly-reversible inhibition of monoamine oxidase A by N-substituted 1,2,3,6-tetrahydropyridines” (Bioorg Med Chem, 2011).

The structures appear in SMILES notation.

In data set [1] the target is T1, Amine oxidase [flavin-containing] A (Homo sapiens, UniProt P21397).
T1 sequence (P21397 whole entry): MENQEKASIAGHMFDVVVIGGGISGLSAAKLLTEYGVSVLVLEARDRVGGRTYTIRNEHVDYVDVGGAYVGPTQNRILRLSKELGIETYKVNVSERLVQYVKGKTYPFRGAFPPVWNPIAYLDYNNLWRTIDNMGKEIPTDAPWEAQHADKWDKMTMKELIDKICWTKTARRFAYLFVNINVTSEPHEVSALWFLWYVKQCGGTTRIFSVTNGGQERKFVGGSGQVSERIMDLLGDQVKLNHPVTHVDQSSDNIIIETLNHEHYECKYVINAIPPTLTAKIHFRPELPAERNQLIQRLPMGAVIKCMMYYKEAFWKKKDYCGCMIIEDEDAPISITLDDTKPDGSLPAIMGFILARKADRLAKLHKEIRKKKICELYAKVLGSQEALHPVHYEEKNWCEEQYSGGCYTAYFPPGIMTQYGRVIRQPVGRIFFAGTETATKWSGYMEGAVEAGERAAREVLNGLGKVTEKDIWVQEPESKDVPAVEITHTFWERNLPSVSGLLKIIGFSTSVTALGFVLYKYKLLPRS
Description: Inhibition of human recombinant MAOA expressed in insect cells using kynuramine substrate after 60 mins.

Another data set is filed under the species Homo sapiens. As to the kind of experiment: Selectivity index, ratio of IC50 for human recombinant MAOB to IC50 for human recombinant MAOA. Put shortly:
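MAO-A (0.005 mg/mL; 150 μM kynuramine, 60 min, 37 °C, […]) and MAO-B (0.01 mg/mL; 1000 μM benzylamine, 30 min, 37 °C, perchloric acid stop, benzaldehyde by HPLC-UV at 254 nm) in isotonic 0.1 M phosphate pH 7.4. Inhibitor 0–7000 μM. IC50s from sigmoidal log curves in triplicate. SI = MAO-B IC50 / MAO-A IC50.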

Data set [2] concerns the target T2, Amine oxidase [flavin-containing] B (Homo sapiens, UniProt P27338).
T2 sequence (P27338 whole entry): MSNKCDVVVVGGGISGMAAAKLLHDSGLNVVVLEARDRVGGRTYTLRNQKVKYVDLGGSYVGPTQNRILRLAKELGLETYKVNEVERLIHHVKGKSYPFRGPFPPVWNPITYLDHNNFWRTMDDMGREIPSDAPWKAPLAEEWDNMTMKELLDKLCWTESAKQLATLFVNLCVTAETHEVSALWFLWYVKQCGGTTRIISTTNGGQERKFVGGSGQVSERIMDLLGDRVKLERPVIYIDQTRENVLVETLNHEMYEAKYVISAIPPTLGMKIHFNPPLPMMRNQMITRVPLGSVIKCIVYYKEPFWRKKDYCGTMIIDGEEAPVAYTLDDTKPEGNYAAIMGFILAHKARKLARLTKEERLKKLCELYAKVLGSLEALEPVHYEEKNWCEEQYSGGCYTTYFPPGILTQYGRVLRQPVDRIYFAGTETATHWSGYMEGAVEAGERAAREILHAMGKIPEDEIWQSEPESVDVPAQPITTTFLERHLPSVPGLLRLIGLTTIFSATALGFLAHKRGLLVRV
As to the kind of experiment: Inhibition of human recombinant MAOB expressed in insect cells using benzylamine hydrochloride as substrate after 30 mins. In outline:
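Human recombinant MAO-B (0.01 mg/mL) in 0.1 M isotonic phosphate buffer pH 7.4, inhibitor 0–7000 µM, benzylamine 1000 µM final, 30 min at 37 °C. Stopped with perchloric acid; benzaldehyde measured by reverse-phase HPLC with UV 254 nm. IC50 from sigmoidal log dose–response fit; triplicate, mean ± SD.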

The target of data set [3] is T1, Amine oxidase [flavin-containing] A. As to the kind of experiment: Inhibition of human recombinant MAOA expressed in insect cells assessed as oxidation of kynuramine substrate measured after additional substrate added after 90 mins incubation. The settings on record: 1.5 h.
Data set [4] has the same target. Description: Inhibition of human recombinant MAOA expressed in insect cells using kynuramine as substrate by Kitz-Wilson plot analysis. Put shortly:
(§1)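 Recombinant human MAO-A preincubated at 37 °C with inhibitor (2–5 μM) or buffer control for 0, 10, 20, 30 or 40 min before kynuramine (150 μM) was added. Activity read after 30 min as % of control, n = 3. Kitz–Wilson slope replot: Ki from reciprocal of x-intercept, kinact from reciprocal of y-intercept.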

Data set [5] has the same target. As to the kind of experiment: Inhibition of human recombinant MAOA expressed in insect cells assessed as oxidation of kynuramine substrate at 5 uM up to 90 mins. The following applies: 1.5 h. In outline: (§2)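 Time course of kynuramine oxidation by recombinant human MAO-A at 37 °C in isotonic 0.1 M phosphate pH 7.4 with or without inhibitor. A second portion of substrate (150 μM kynuramine) was added at 90 min and fresh enzyme at 120 min, with product formation followed throughout.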

Data set [6] shares this target. As to the kind of experiment: Inhibition of human recombinant MAOA expressed in insect cells assessed as oxidation of kynuramine substrate at 5 uM measured after additional substrate added after 90 mins incubation. The following applies: 1.5 h. Put shortly:
as §2

Data set [7] has the same target. As to the kind of experiment: Noncompetitive inhibition of human recombinant MAO-A assessed as dissociation constant for enzyme-inhibitor-substrate complex by Lineweaver-Burk plot analysis.
The target is the same in data set [8]. Description: Inhibition of human recombinant MAOA expressed in insect cells assessed as formation of 4-hydroxyquinoline at 5 uM preincubated for 1 hr before kynuramine substrate measured after 12 hrs of dialysis. Put shortly:
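MAO-A (0.005 mg/mL) in 0.1 M sodium phosphate pH 7.4 made isotonic with NaCl, preincubated 1 h at 37 °C without substrate with inhibitor (final volume 1 mL), then dialyzed overnight at 0 °C against 250 mL buffer. Activity in dialysate read as product formation at 310 nm with 150 μM kynuramine over 60 min at 37 °C. 4-Hydroxyquinoline quantified by calibration curve. Means ± SD, n = 3.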

The target is the same in data set [9]. Description: Inhibition of human recombinant MAOA expressed in insect cells assessed as formation of 4-hydroxyquinoline at 5 uM preincubated for 1 hr before kynuramine substrate measured after 1 hr in presence of sodium borohydride. Put shortly:
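MAO-A (0.005 mg/mL) preincubated 60 min at 37 °C with inhibitor in isotonic 0.1 M phosphate pH 7.4. NaBH4 (5 μL of 300 mM stock in water) then added and the mix held 15 min at 0 °C. It was dialyzed overnight at 0 °C, then read at 310 nm with 150 μM kynuramine over 60 min at 37 °C. Controls without inhibitor also got borohydride. n = 3.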

The target is the same in data set [10]. Description: Inhibition of human recombinant MAOA expressed in insect cells assessed as oxidation of kynuramine substrate at 5 uM measured after additional enzyme added after 120 mins incubation. The following applies: 2 h. In outline: as §2
For data set [11] the target is unchanged. As to the kind of experiment: Noncompetitive inhibition of human recombinant MAO-A assessed as dissociation constant for enzyme-inhibitor complex by Lineweaver-Burk plot analysis.
The target in data set [12] is T3, MAO-A (amine oxidase [flavin-containing] A) (Homo sapiens, UniProt P21397).
T3 sequence (P21397 whole entry): T1 sequence (P21397 whole entry)
Description: Irreversible inhibition of human recombinant MAOA expressed in insect cells using kynuramine as substrate by Kitz-Wilson plot analysis. The settings on record: probe kynuramine. Put shortly:
as §1

Data set [13] addresses T1, Amine oxidase [flavin-containing] A. Description: Time dependent inhibition of human recombinant MAOA expressed in insect cells using kynuramine as substrate at 5 uM preincubated up to 40 mins before kynuramine substrate addition. In outline: as §1
For data set [14] the target is unchanged. As to the kind of experiment: Inhibition of human recombinant MAOA expressed in insect cells using kynuramine as substrate at 50 uM preincubated up to 40 mins before kynuramine substrate addition measured after 30 mins. The settings on record: 0.5 h. Put shortly:
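MAO-A preincubated at 37 °C in 0.1 M isotonic phosphate buffer pH 7.4 with inhibitor, or buffer control, for […]. Diluted 50-fold into buffer containing kynuramine, then incubated 30 min. Activity is % of control; mean ± SD, n = 3.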

Data set [15] concerns Mus musculus. Description: Neurotoxicity in C57BL/6J mouse assessed as effect on serotonin level at 25 mg/kg, sc by HPLC analysis. The settings on record: in vivo. In kind it is toxicity, organism-based. Set-up: dose 25 mg/kg, route subcutaneous. In outline: (§3)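 Female C57BL/6J mice aged 3–4 months, single sc dose, 0.9% saline vehicle, killed 72 h later. Striata homogenised in ice-cold 0.2 M perchloric acid with dihydroxybenzylamine internal standard. Amines measured by C18 reverse-phase HPLC with electrochemical detection, mobile phase pH 3.0.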

Data set [16] relates to Mus musculus. Description: Neurotoxicity in C57BL/6J mouse assessed as increase of striatal GFAP level at 25 mg/kg, sc after 72 hrs by ELISA. Set-up: dose 25 mg/kg, route subcutaneous. The following applies: in vivo. Type of data set: toxicity, organism-based. Put shortly:
(§4)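 Female C57BL/6J mice aged 3–4 months, single sc dose, 0.9% saline vehicle, killed 72 h post-dose. Striatum homogenised in hot 1% SDS. GFAP or TH measured by detergent-based sandwich ELISA.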
(In general: In an ELISA, binding on a coated surface is turned into a signal by an enzyme label.)

Data set [17] has as its system Mus musculus. Description: Neurotoxicity in C57BL/6J mouse assessed as effect on dopamine level at 25 mg/kg, sc by HPLC analysis. Type of data set: toxicity, organism-based. Set-up: dose 25 mg/kg, route subcutaneous. The settings on record: in vivo. Put shortly:
as §3

For data set [18], the target named is T1, Amine oxidase [flavin-containing] A. Description: Inhibition of human recombinant MAOA expressed in insect cells assessed as oxidation of kynuramine substrate at 500 uM measured after additional enzyme added after 120 mins incubation. The following applies: 2 h. Put shortly: (§5)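 Recombinant human MAO-A incubated with kynuramine, with or without inhibitor. Product formation followed over time. A second equivalent of substrate (150 µM kynuramine) added at 90 min and fresh enzyme added at 120 min.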

Data set [19] shares this target. Description: Inhibition of human recombinant MAOA expressed in insect cells assessed as oxidation of kynuramine substrate at 500 uM measured after additional substrate added after 90 mins incubation. The settings on record: 1.5 h. Put shortly: as §5
The target is the same in data set [20]. Description: Inhibition of human recombinant MAOA expressed in insect cells assessed as oxidation of kynuramine substrate at 500 uM up to 90 mins. The following applies: 1.5 h. Put shortly:
as §5

Data set [21] has the same target. As to the kind of experiment: Inhibition of human recombinant MAOA expressed in insect cells assessed as formation of 4-hydroxyquinoline at 500 uM preincubated for 1 hr before kynuramine substrate measured after 1 hr in presence of sodium borohydride. Put shortly: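 MAO-A preincubated 60 min at 37 °C with inhibitor, no substrate. Then 5 µL of 300 mM NaBH4 added and held 15 min at 0 °C. Dialysed overnight at 0 °C against 0.1 M isotonic phosphate buffer pH 7.4. Residual activity: 4-hydroxyquinoline formation at 310 nm with 150 µM kynuramine, 60 min, 37 °C; n = 3.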

Data set [22] deals with Mus musculus. As to the kind of experiment: Neurotoxicity in C57BL/6J mouse assessed as reduction of striatal tyrosine hydroxylase level at 25 mg/kg, sc after 72 hrs by ELISA. Type of data set: toxicity, organism-based. The arrangement: dose 25 mg/kg, route subcutaneous. The following applies: in vivo. In outline:
as §4

Data set [23] concerns the target T1, Amine oxidase [flavin-containing] A. As to the kind of experiment: Uncompetitive inhibition of human recombinant MAO-A assessed as dissociation constant for enzyme-inhibitor complex by Lineweaver-Burk plot analysis. Put shortly:
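Human recombinant MAO-A (0.005 mg/mL) in 0.1 M sodium phosphate pH 7.4 made isotonic with NaCl, 37 °C, 30 min. Initial oxidation rates at four kynuramine levels (50–150 µM) without or with four inhibitor concentrations (range per compound, 5–1000 µM). Ki from Lineweaver–Burk plots and replots by linear regression; triplicate.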

Regarding `C1=CCN(CCCc2ccccc2)CC1`, the half-inhibitory concentration (IC50) in [1] came out at 86.1 µM; in data set [2] it was 812 µM. The Ratio IC50 in the data set listed under Homo sapiens stood at 9.4. Moreover, the “inhibition (INH)” value in data set [3] is “Not Active”.
For `C1=CCN(Cc2ccccc2)CC1`, the half-maximal inhibitory concentration (IC50) was 157 µM in [1] and 6540 µM in data set [2]. The Ratio IC50 in the data set filed under Homo sapiens was found to be 41.6. Besides, the “inhibition (INH)” value in data set [3] is listed as “Not Active”.
Take `Clc1ccc(OCCCN2CC=CCC2)c(Cl)c1`: the values for the Ki in data set [4], in data set [7] and in [11] were 7.4 µM, 0.9 µM and 2.2 µM, respectively. In addition, the “inhibition (INH)” value in data set [5], in data set [6], in data set [8], in data set [9] and in data set [10] was “Active” in each case. For the same molecule, the IC50 in data set [1] came to 2.6 µM; in data set [2] it was 66.4 µM. In the data set filed under Homo sapiens, the Ratio IC50 stood at 25.4. Further, the kinact in data set [12] was 0.002 s⁻¹. Besides, the TDI result in data set [13] was “Active”.
On to `O=[N+]([O-])c1ccc(CCN2CC=CCC2)cc1`, for which the IC50 is 37.8 µM in data set [1] and 272 µM in data set [2]. Moreover, the Ratio IC50 in the data set filed under Homo sapiens turned out to be 7.2. In addition, the “inhibition (INH)” value in [14] is listed as “Active”; in [3] it was “Not Active”.
As for `C1=CCN(CCc2ccccc2)CC1`, the Activity entry in the data set on Mus musculus [15], in the data set with Mus musculus [16], with Mus musculus [17] and in the data set with Mus musculus [22] was “Non-toxic” each time. Moreover, the IC50 in [1] was determined as 41.3 µM; in data set [23] it was 45.4 µM; in data set [2], 1180 µM. Besides, the “inhibition (INH)” value in data set [18] is recorded as “Active”; in [19] it was “Active”; in [20], “Active”; in data set [21], “Not Active”; in [14] it was “Active”. Moreover, the Ratio IC50 in the data set listed under Homo sapiens amounted to 28.7. Besides, the inhibition constant (Ki) in data set [23] turned out to be 9.2 µM.

By IC50 is commonly meant the midpoint of a concentration-inhibition curve. As a reminder, the Ki is the dissociation constant of the complex between target and ligand, obtained from inhibition or displacement. By kinact is commonly meant the rate constant of inactivation at saturating inhibitor.
